Reference: ChEMBL document CHEMBL3227992, “Glycerides as prodrugs. 1. Synthesis and antiinflammatory activity of 1,3-bis(alkanoyl)-2-(O-acetylsalicyloyl)glycerides (aspirin triglycerides)” (J Med Chem, 1979)
Blank lines part the entries; values can stand above or below the molecule they belong to. Activity calls are given as the source filed them. The rule behind the calls is not given here.

Assays:
[1] = Drug absorption in rat at 1192 umol/kg, po administered as emulsified solution; format: ADME, organism-based; conditions: in vivo, read-out: Drug absorption
Summary of the method: (§1)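 Rats were dosed orally, with the glyceride given as an emulsion. Plasma salicylate was followed from 15 min to 24 h after dosing and reported as mean levels. Absorption was estimated by comparing mean areas under the plasma salicylate curves with those after aspirin.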

Rattus norvegicus [2] = assay: Ulcerogenicity in Sprague-Dawley rat assessed as gastric lesions at 444 umol/kg, po; format: toxicity, organism-based, Stomach; conditions: in vivo
Summary of the method: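 Rats were fasted overnight and dosed orally with compound in 0.5% methylcellulose plus Tween 80. Stomachs were examined for gastric lesions by the Brodie and Hansen method. Lesion incidence counted animals with a lesion of 1 mm or longer, expressed relative to plain aspirin.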

Plasma [3] = assay: Prodrug conversion in rat plasma assessed as salicylate level at 1192 umol/kg, po administered as emulsified solution measured after 24 hrs; format: ADME, organism-based; conditions: in vivo; summary of the method: as §1
Rattus norvegicus [4] = assay: Antipyretic activity against yeast-induced fever in rat assessed as delay in onset of activity at 1068 umol/kg, po relative to aspirin; format: functional, organism-based
Rattus norvegicus [5] = assay: Antipyretic activity against yeast-induced fever in rat assessed as prolonged duration of action at 1068 umol/kg, po relative to aspirin; format: functional, organism-based
Rattus norvegicus [6] = assay: Antiinflammatory activity in Sprague-Dawley rat assessed as inhibition of carrageenin-induced hind paw swelling at 444 umol/kg, po administered 2 hrs prior to carrageenin challenge measured after 3 hrs by volumetric transducer analysis relative to aspirin; format: functional
Summary of the method: (§2)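 Male Sprague-Dawley rats (170-200 g) were fasted overnight with water ad libitum. Compounds were suspended in 0.5% (w/v) methylcellulose with a drop of Tween 80 and given orally 2 h before a subplantar injection of 0.1 mL of 1.5% carrageenin. Paw volume was read before and 3 h after injection by immersion in a mercury vessel linked to a volumetric transducer and polygraph.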

Plasma [7] = assay: Prodrug conversion in rat plasma assessed as salicylate level at 1192 umol/kg, po administered as emulsified solution measured after 1 to 6 hrs; format: ADME, organism-based; conditions: in vivo; summary of the method: as §1
Rattus norvegicus [8] = assay: Antiinflammatory activity in Sprague-Dawley rat assessed as inhibition of carrageenin-induced hind paw swelling at 273 umol/kg, po administered 2 hrs prior to carrageenin challenge measured after 3 hrs by volumetric transducer analysis relative to aspirin; format: functional; summary of the method: as §2
Rattus norvegicus [9] = assay: Antiinflammatory activity in Sprague-Dawley rat assessed as inhibition of carrageenin-induced hind paw swelling at 323 umol/kg, po administered 2 hrs prior to carrageenin challenge measured after 3 hrs by volumetric transducer analysis relative to aspirin; format: functional; summary of the method: as §2
Rattus norvegicus [10] = assay: Antiinflammatory activity in Sprague-Dawley rat assessed as inhibition of carrageenin-induced hind paw swelling at 394 umol/kg, po administered 2 hrs prior to carrageenin challenge measured after 3 hrs by volumetric transducer analysis relative to aspirin; format: functional; summary of the method: as §2
Plasma [11] = assay: Prodrug conversion in rat plasma assessed as salicylate level at 594 umol/kg, po measured after 24 hrs; format: ADME, organism-based; conditions: in vivo; summary of the method: as §1
Plasma [12] = assay: Prodrug conversion in rat plasma assessed as salicylate level at 594 umol/kg, po measured after 15 mins; format: ADME, organism-based; conditions: in vivo, 0.25 h; summary of the method: as §1

Fa [1]: 100%
Drug metabolism (Plasma [3]): 61 µg/mL
Drug metabolism (Plasma [7]): 219 µg/mL
SMILES: CCCCCCCCCC(=O)OCC(COC(=O)CCCCCCCCC)OC(=O)c1ccccc1OC(C)=O
Activity (Rattus norvegicus [2]): Non-toxic
Activity (Rattus norvegicus [4]): Active
Activity (Rattus norvegicus [5]): Active
inhibition in vivo at 444 µmol/kg (Rattus norvegicus [6]): 80%

SMILES: CCCCCCCCCCCCCCCC(=O)OCC(COC(=O)CCCCCCCCCCCCCCC)OC(=O)c1ccccc1OC(C)=O
inhibition in vivo at 273 µmol/kg (Rattus norvegicus [8]): 12%

SMILES: CCCCCCCCCCCC(=O)OCC(COC(=O)CCCCCCCCCCC)OC(=O)c1ccccc1OC(C)=O
inhibition in vivo at 323 µmol/kg (Rattus norvegicus [9]): 44%

SMILES: CCCCCCCC(=O)OCC(COC(=O)CCCCCCC)OC(=O)c1ccccc1OC(C)=O
inhibition in vivo at 394 µmol/kg (Rattus norvegicus [10]): 60%

SMILES: CC(=O)OCC(COC(C)=O)OC(=O)c1ccccc1OC(C)=O
Activity (Rattus norvegicus [2]): Toxic
inhibition in vivo at 444 µmol/kg (Rattus norvegicus [6]): 48%

SMILES: CCCC(=O)OCC(COC(=O)CCC)OC(=O)c1ccccc1OC(C)=O
Activity (Rattus norvegicus [2]): Non-toxic
inhibition in vivo at 444 µmol/kg (Rattus norvegicus [6]): 92%

Drug metabolism (Plasma [11]): 24 µg/mL
Drug metabolism (Plasma [12]): 196 µg/mL
SMILES: CC(=O)Oc1ccccc1C(=O)O [ASPIRIN]
Activity (Rattus norvegicus [2]): Toxic
